From ChEMBL document CHEMBL1126908, “Synthesis and evaluation of new 6-amino-substituted benzo[c]phenanthridine derivatives” (J Med Chem, 1993)
In brackets after ≈: the same amount, converted by molar mass.

How the values were obtained:
[1] = Cytotoxicity was measured on human mammary adenocarcinoma cells(Calc 18); type: functional, cell-based
Method in brief: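 Human mammary adenocarcinoma Calc 18 cells exposed to various drug concentrations for 96 h at 37 °C. Viability read by neutral red staining. IC50 is the concentration giving 50% growth inhibition.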

[2] = target: DNA topoisomerase 2-beta (Homo sapiens) (UniProt Q02880); assay: Inhibition of topoisomerase II; details: Bos taurus
Method in brief: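 Topoisomerase I or II purified from calf thymus, tested in a DNA cleavage assay. Read-out is the minimal inhibitory concentration (μM), meaning the lowest concentration that gives detectable stimulation of DNA cleavage.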

L1210 = assay: Cytotoxicity against murine lymphoblastic leukemia cells (L1210).; type: functional, cell-based; details: Mus musculus
Method in brief: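 Murine L1210 cells grown in Dulbecco's MEM with 10% fetal calf serum at 37 °C, 5% CO2. Cells seeded, then after 24 h compounds added in duplicate at various concentrations and incubated 24 h. Cells counted by Coulter counter. IC50 taken as the dose giving 50% growth inhibition, extrapolated from regression curves of non-toxic experimental points.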

P388 [3] = assay: (§1) Cytotoxicity was measured on murine leukemia p388; type: functional, cell-based; details: Mus musculus
Method in brief: (§2)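 Cells (P388, or camptothecin-resistant P388 CPT0.3) incubated 96 h at 37 °C with various drug concentrations. Viability read by neutral red staining. IC50 taken as the concentration giving 50% growth inhibition.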

P388 [4] = assay: (§3) Cytotoxicity was measured on murine leukemia p388 CPT 0.3; type: functional; details: Mus musculus; method in brief: as §2
P388 [5] = assay: as §3; type: functional, cell-based; details: Mus musculus; method in brief: as §2
[6] = The ratio of the mean survival time of treated animals on the mean survival time of controls multiplied by 100.It is measured at dose of 5 mg/kg; T/C value; type: functional
Method in brief: (§4)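 Female BDF1 mice inoculated IP with 10⁶ P388 leukemia cells on day 0, with 10 controls and 6 mice per test group. Compounds given IP as 0.2-mL PBS solutions on days 1, 3 and 7. T/C = mean survival time of treated mice / mean survival time of controls × 100.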

[7] = The ratio of the mean survival time of treated animals on the mean survival time of controls multiplied by 100.It is measured at dose of 20 mg/kg; T/C value; type: functional; method in brief: as §4
P388 [8] = assay: as §1; type: functional; details: Mus musculus; method in brief: as §2
[9] = The ratio of the mean survival time of treated animals on the mean survival time of controls multiplied by 100.It is measured at dose of 10 mg/kg; T/C value; type: functional; method in brief: as §4
[10] = The ratio of the mean survival time of treated animals on the mean survival time of controls multiplied by 100.It is measured at dose of 40 mg/kg; T/C value; type: functional; method in brief: as §4
[11] = The ratio of the mean survival time of treated animals on the mean survival time of controls multiplied by 100.It is measured at dose of 100 mg/kg; T/C value; type: functional; method in brief: as §4
[12] = system: P388 leukemia cells (Mus musculus); assay: Cytotoxicity was measured on cultured murine leukemia cells (P388)

Sequence of DNA topoisomerase 2-beta (Homo sapiens) (Q02880 whole entry): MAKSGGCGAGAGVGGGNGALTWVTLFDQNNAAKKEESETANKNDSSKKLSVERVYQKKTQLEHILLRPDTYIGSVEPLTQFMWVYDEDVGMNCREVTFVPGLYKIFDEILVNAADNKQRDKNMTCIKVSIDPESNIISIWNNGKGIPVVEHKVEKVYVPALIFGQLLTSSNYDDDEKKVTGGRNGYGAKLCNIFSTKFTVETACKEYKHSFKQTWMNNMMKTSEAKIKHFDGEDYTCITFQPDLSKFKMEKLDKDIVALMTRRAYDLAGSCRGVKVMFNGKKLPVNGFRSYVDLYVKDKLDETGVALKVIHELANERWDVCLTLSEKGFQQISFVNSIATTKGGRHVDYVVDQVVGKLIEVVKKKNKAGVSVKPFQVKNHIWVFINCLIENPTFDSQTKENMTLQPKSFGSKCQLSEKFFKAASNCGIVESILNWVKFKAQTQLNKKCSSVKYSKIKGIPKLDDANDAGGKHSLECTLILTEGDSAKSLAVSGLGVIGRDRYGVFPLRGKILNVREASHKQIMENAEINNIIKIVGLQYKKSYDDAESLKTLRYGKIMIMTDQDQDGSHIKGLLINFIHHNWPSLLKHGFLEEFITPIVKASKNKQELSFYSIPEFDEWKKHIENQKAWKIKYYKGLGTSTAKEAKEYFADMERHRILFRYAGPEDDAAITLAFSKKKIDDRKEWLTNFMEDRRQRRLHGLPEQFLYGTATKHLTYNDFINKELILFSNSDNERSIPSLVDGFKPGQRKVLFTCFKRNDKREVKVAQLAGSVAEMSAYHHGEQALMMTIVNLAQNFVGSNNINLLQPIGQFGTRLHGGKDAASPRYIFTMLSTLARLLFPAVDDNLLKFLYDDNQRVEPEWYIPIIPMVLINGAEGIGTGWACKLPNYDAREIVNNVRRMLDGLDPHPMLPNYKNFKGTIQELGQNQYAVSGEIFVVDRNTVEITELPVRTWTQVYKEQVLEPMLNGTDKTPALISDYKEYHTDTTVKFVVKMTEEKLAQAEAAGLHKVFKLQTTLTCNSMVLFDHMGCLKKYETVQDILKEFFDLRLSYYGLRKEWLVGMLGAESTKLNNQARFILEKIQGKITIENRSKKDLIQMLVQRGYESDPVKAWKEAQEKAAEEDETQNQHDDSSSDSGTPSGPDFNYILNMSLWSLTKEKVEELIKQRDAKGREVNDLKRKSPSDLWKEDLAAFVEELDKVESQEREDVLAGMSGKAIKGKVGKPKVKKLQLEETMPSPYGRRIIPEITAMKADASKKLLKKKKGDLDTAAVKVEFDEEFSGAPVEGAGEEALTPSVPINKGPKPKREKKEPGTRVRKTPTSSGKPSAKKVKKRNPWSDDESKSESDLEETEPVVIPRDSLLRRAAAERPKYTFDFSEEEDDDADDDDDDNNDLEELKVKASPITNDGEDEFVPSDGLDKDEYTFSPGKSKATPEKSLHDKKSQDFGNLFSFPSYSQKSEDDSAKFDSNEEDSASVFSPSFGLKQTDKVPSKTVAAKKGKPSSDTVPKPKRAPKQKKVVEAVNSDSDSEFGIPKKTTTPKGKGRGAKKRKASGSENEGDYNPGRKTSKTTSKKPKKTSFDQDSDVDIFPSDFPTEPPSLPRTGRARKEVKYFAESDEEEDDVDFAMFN

SMILES | IC50 [1] [nM] | MIC [2] [µM] | IC50 (L1210) [nM] | also measured
COc1cc2ccc3c4cc(OC)c(OC)cc4c(NCCN(C)C)nc3c2cc1OC | 3000 | > 10 | > 5000 | 
COc1cc2c(NCCN(C)C)nc3c4cc5c(cc4ccc3c2cc1OC)OCO5 | 600 | 1 (≈ 0.419 µg/mL) | 300 | IC50 (P388 [3]): 900 nM; IC90 (P388 [4]): 3500 nM; IC50 (P388 [5]): 150 nM; Ratio [6]: 99; Ratio [7]: 92; IC90 (P388 [8]): 3500 nM; Ratio [9]: 103
CN(C)CCNc1nc2c3ccc(O)cc3ccc2c2ccccc12 | 1000 | 1 (≈ 0.331 µg/mL) | 500 | Ratio [6]: 93; Ratio [7]: 118; Ratio [10]: 101; Ratio [9]: 138
CN(C)CCCNc1nc2c3ccc(O)cc3ccc2c2ccc(O)cc12 | > 10000 | 10 (≈ 3.61 µg/mL) | 4500 | 
CN(C)CCCNc1nc2c3ccc(O)cc3ccc2c2ccccc12 | 3000 | > 10 | 2600 | 
COc1cc([C@@H]2c3cc4c(cc3[C@@H](O[C@@H]3O[C@@H]5CO[C@@H](C)O[C@H]5[C@H](O)[C@H]3O)[C@H]3COC(=O)[C@H]23)OCO4)cc(OC)c1O |  | 0.1 (≈ 0.0589 µg/mL) |  | 
CN(C)CCNc1nc2c3cc(O)ccc3ccc2c2ccccc12 | 3000 | 10 (≈ 3.31 µg/mL) | 500 | Ratio [6]: 92; Ratio [7]: 102; Ratio [9]: 83
CN(C)CCNc1nc2c3ccccc3ccc2c2ccccc12 |  |  | > 90000 | 
COc1ccc2c(c1)c(NCCN(C)C)nc1c3ccc(O)cc3ccc21 | 1500 | 10 (≈ 3.61 µg/mL) |  | 
COc1ccc2c(ccc3c4ccccc4c(NCCN(C)C)nc23)c1 | 3000 | 10 (≈ 3.45 µg/mL) | 3000 | 
CN(C)CCNc1nc2c3ccc(O)cc3ccc2c2ccc(O)cc12 | 1000 | 3 (≈ 1.04 µg/mL) | 500 | Ratio [6]: 119; Ratio [7]: 111; Ratio [9]: 111
COc1ccc2c(ccc3c4ccc(OC)cc4c(NCCN(C)C)nc23)c1 | 1500 | 10 (≈ 3.75 µg/mL) | 1700 | 
COc1ccc2c(ccc3c4ccccc4c(NCCCN(C)C)nc23)c1 | 2500 | > 10 | 3400 | 
COc1ccc2c(ccc3c4ccc(OC)cc4c(NCCCN(C)C)nc23)c1 | 3000 | > 10 | 2500 | 
COc1ccc2ccc3c4ccccc4c(NCCN(C)C)nc3c2c1 |  |  | 2500 | 
COc1ccc2ccc3c4ccccc4c(NCCCN(C)C)nc3c2c1 |  |  | 2600 | 
CN(C)CCCNc1nc2c3cc(O)ccc3ccc2c2ccccc12 | 2500 | > 10 | 3400 | Ratio [6]: 91; Ratio [7]: 73; Ratio [9]: 90
COc1cc2c(ccc3c4cc(OC)c(OC)cc4c[n+](C)c23)cc1O.[Cl-] [FAGARONINE] |  |  | 2000 | IC50 (P388 [3]): 2000 nM; Ratio [11]: 265; IC90 (P388 [4]): > 10000 nM; IC50 (P388 [5]): > 10000 nM; IC90 (P388 [8]): 6000 nM
CC[C@@]1(O)C(=O)OCc2c1cc1n(c2=O)Cc2cc3ccccc3nc2-1 [CAMPTOTHECIN] |  | > 100 |  | IC50 [12]: 15 nM
